# Experimental data published in ChEMBL document CHEMBL1138512, “A class of 2,4-bisanilinopyrimidine Aurora A inhibitors with unusually high selectivity against Aurora B” (J Med Chem, 2009).
# Tests used:
# [1] = molecular target: Casein kinase II subunit alpha (Homo sapiens) (UniProt P68400); test: Inhibition of CK2alpha1 at 1 uM
# [2] = molecular target: Mitogen-activated protein kinase 1 (Homo sapiens) (UniProt P28482); test: Inhibition of ERK2 at 1 uM
# [3] = molecular target: RAC-alpha serine/threonine-protein kinase (Homo sapiens) (UniProt P31749); test: Inhibition of PKBalpha at 1 uM
# Aurora kinase B [4] = molecular target: T1, Aurora kinase B (Homo sapiens, UniProt Q96GD4); test: Inhibition of N-terminal flag-tagged Aurora B expressed in Escherichia coli BL21-DE3 by ELISA
# T1 sequence (Q96GD4 whole entry): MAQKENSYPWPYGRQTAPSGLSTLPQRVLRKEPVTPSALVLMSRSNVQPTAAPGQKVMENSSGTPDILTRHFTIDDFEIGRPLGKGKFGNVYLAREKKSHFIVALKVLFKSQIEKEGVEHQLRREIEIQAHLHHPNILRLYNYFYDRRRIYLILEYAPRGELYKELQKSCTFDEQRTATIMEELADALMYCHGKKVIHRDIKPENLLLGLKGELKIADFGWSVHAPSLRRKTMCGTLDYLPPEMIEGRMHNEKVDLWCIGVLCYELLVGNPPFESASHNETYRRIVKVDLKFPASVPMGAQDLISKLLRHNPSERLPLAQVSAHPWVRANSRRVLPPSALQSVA
# [5] = molecular target: Ribosomal protein S6 kinase beta-1 (Homo sapiens) (UniProt P23443); test: Inhibition of p70S6K at 1 uM
# Sequence of Ribosomal protein S6 kinase beta-1 (Homo sapiens) (P23443 whole entry, looked up): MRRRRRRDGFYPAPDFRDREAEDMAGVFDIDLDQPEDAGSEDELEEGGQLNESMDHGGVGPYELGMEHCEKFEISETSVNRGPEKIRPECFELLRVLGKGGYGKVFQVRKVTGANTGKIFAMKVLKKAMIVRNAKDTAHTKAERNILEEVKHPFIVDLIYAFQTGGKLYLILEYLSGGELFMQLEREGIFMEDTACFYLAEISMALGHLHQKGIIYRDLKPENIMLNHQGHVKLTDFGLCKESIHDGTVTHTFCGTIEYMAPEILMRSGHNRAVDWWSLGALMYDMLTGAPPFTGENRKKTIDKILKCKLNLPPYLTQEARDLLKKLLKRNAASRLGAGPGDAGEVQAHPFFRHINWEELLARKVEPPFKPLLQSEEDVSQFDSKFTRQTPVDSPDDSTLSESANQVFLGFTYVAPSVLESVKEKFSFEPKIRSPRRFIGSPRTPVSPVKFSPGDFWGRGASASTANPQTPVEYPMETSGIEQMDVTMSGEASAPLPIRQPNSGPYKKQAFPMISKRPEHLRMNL
# [6] = molecular target: Mitogen-activated protein kinase 8 (Homo sapiens) (UniProt P45983); test: Inhibition of JNK1 at 1 uM
# Aurora kinase B [7] = molecular target: T1, Aurora kinase B; test: Inhibition of Aurora B in human HT29 cells assessed as complete loss of phospho-histone H3 staining by immunofluorescence assay; format: cell-based, HT-29
# Outline: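 Immunofluorescence for phospho-S10 histone H3 in HCT116 or HT29 cells, scored visually. Value taken as the lowest inhibitor concentration giving complete loss of staining, so it lies above the IC50. Units µM.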
# [8] = molecular target: MAP kinase-activated protein kinase 2 (Homo sapiens) (UniProt P49137); test: Inhibition of MAPKAPK2 at 1 uM
# [9] = molecular target: Ribosomal protein S6 kinase alpha-1 (Homo sapiens) (UniProt Q15418); test: Inhibition of RSK1 at 1 uM
# [10] = molecular target: Cyclin-dependent kinase 5/CDK5 activator 1 (Homo sapiens) (UniProt Q00535+Q15078); test: Inhibition of CDK5/p25 at 1 uM; format: protein-complex assay
# Aurora kinase B [11] = molecular target: Aurora kinase B (Homo sapiens, UniProt Q96GD4, E161T); test: Inhibition of N-terminal flag-tagged Aurora B E161T mutant expressed in Escherichia coli BL21-DE3
# Sequence of Aurora kinase B (Homo sapiens, UniProt Q96GD4, E161T) (Q96GD4 whole entry E161T): as the sequence (Q96GD4 whole entry) above, with E161T counted along it
# [12] = molecular target: Beta-adrenergic receptor kinase 1 (Homo sapiens) (UniProt P25098); test: Inhibition of GRK2 at 1 uM
# [13] = molecular target: Tyrosine-protein kinase receptor UFO (Homo sapiens) (UniProt P30530); test: Inhibition of Axl at 1 uM
# [14] = molecular target: Dual specificity mitogen-activated protein kinase kinase 1 (Homo sapiens) (UniProt Q02750); test: Inhibition of MEK1 at 1 uM
# Sequence of Dual specificity mitogen-activated protein kinase kinase 1 (Homo sapiens) (Q02750 whole entry): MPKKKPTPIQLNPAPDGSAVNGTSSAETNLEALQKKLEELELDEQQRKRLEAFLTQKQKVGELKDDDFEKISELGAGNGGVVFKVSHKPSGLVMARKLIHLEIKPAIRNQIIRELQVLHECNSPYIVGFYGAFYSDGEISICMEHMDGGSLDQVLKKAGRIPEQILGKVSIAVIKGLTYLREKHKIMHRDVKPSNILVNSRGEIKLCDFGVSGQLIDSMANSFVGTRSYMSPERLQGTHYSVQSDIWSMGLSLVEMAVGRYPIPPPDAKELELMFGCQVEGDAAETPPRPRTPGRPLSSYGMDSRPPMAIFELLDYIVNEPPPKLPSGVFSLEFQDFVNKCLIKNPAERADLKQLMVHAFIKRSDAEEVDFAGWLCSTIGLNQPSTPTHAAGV
# [15] = molecular target: Dual specificity tyrosine-phosphorylation-regulated kinase 3 (Homo sapiens) (UniProt O43781); test: Inhibition of DYRK3 at 1 uM
# [16] = molecular target: Serine/threonine-protein kinase PLK3 (Homo sapiens) (UniProt Q9H4B4); test: Inhibition of PLK3 at 1 uM
# Sequence of Serine/threonine-protein kinase PLK3 (Homo sapiens) (Q9H4B4 whole entry, looked up): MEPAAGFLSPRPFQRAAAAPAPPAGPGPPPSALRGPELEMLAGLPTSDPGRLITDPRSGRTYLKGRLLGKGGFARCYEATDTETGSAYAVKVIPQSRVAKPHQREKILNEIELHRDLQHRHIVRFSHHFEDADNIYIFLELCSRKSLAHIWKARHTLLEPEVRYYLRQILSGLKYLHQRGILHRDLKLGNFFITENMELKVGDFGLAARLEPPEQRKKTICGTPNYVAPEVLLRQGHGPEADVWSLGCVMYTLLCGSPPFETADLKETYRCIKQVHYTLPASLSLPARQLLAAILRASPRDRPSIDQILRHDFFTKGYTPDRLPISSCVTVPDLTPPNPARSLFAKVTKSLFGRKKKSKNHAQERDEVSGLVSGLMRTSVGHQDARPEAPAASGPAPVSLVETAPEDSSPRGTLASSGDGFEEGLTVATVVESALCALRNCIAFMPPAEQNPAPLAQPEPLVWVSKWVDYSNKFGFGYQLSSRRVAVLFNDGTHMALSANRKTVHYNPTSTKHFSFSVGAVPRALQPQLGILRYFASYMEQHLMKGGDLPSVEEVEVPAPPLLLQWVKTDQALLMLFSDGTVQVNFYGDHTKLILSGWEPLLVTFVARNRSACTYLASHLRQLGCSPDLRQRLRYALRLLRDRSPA
# [17] = molecular target: Fibroblast growth factor receptor 1 (Homo sapiens) (UniProt P11362); test: Inhibition of FGFR1 at 1 uM
# [18] = molecular target: Rho-associated protein kinase 1 (Homo sapiens) (UniProt Q13464); test: Inhibition of ROCK1 at 1 uM
# [19] = molecular target: Aurora kinase C (Homo sapiens) (UniProt Q9UQB9); test: Inhibition of Aurora C at 1 uM
# [20] = molecular target: Mitogen-activated protein kinase kinase kinase 9 (Homo sapiens) (UniProt P80192); test: Inhibition of MLK1 at 1 uM
# Sequence of Mitogen-activated protein kinase kinase kinase 9 (Homo sapiens) (P80192 whole entry, looked up): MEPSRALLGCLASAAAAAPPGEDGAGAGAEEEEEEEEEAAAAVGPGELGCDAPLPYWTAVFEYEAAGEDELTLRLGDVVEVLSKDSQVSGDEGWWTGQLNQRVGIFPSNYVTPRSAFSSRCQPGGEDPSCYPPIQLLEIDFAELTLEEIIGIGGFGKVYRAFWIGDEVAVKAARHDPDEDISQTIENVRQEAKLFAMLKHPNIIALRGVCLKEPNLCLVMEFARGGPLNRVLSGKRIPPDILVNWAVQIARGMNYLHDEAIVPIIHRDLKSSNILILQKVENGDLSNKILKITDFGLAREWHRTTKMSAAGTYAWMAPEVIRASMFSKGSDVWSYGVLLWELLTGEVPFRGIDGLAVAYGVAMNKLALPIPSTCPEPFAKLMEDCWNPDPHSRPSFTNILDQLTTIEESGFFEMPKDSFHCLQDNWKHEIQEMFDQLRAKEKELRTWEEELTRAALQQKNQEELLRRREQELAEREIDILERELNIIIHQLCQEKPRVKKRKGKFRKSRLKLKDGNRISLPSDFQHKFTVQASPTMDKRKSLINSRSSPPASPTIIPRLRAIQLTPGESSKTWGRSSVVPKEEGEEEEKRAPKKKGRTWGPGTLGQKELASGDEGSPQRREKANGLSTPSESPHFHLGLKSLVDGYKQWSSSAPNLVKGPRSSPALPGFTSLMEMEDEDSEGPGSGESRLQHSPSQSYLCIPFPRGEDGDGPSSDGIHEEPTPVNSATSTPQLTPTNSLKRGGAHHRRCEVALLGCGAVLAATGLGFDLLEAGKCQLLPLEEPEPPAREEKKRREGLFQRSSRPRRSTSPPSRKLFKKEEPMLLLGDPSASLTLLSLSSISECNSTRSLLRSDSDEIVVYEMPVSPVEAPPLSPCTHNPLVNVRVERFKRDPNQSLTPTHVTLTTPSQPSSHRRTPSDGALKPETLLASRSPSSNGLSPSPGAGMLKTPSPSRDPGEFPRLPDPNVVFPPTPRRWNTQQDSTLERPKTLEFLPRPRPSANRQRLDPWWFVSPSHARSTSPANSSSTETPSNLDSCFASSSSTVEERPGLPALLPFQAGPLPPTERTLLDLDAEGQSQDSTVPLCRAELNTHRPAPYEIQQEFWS
# [21] = molecular target: Serine/threonine-protein kinase Nek2 (Homo sapiens) (UniProt P51955); test: Inhibition of NEK2 at 1 uM
# [22] = molecular target: Hepatocyte growth factor receptor (Homo sapiens) (UniProt P08581); test: Inhibition of c-Met at 1 uM
# [23] = molecular target: Casein kinase I isoform gamma-2 (Homo sapiens) (UniProt P78368); test: Inhibition of CK1gamma2 at 1 uM
# [24] = molecular target: Activin receptor type-1B (Homo sapiens) (UniProt P36896); test: Inhibition of ALK4 at 1 uM
# [25] = molecular target: Serine/threonine-protein kinase Nek9 (Homo sapiens) (UniProt Q8TD19); test: Inhibition of NEK9 at 1 uM
# [26] = molecular target: Serine/threonine-protein kinase Sgk1 (Homo sapiens) (UniProt O00141); test: Inhibition of SGK1 at 1 uM
# [27] = molecular target: 5'-AMP-activated protein kinase catalytic subunit alpha-1 (Homo sapiens) (UniProt Q13131); test: Inhibition of AMPK A1/B1/G1 at 1 uM
# Aurora kinase B [28] = molecular target: T1, Aurora kinase B; test: Inhibition of Aurora B in human HCT116 cells assessed as complete loss of phospho-histone H3 staining by immunofluorescence assay
# [29] = molecular target: ALK tyrosine kinase receptor (Homo sapiens) (UniProt Q9UM73); test: Inhibition of ALK at 1 uM
# Sequence of ALK tyrosine kinase receptor (Homo sapiens) (Q9UM73 19-1620 limits assumed): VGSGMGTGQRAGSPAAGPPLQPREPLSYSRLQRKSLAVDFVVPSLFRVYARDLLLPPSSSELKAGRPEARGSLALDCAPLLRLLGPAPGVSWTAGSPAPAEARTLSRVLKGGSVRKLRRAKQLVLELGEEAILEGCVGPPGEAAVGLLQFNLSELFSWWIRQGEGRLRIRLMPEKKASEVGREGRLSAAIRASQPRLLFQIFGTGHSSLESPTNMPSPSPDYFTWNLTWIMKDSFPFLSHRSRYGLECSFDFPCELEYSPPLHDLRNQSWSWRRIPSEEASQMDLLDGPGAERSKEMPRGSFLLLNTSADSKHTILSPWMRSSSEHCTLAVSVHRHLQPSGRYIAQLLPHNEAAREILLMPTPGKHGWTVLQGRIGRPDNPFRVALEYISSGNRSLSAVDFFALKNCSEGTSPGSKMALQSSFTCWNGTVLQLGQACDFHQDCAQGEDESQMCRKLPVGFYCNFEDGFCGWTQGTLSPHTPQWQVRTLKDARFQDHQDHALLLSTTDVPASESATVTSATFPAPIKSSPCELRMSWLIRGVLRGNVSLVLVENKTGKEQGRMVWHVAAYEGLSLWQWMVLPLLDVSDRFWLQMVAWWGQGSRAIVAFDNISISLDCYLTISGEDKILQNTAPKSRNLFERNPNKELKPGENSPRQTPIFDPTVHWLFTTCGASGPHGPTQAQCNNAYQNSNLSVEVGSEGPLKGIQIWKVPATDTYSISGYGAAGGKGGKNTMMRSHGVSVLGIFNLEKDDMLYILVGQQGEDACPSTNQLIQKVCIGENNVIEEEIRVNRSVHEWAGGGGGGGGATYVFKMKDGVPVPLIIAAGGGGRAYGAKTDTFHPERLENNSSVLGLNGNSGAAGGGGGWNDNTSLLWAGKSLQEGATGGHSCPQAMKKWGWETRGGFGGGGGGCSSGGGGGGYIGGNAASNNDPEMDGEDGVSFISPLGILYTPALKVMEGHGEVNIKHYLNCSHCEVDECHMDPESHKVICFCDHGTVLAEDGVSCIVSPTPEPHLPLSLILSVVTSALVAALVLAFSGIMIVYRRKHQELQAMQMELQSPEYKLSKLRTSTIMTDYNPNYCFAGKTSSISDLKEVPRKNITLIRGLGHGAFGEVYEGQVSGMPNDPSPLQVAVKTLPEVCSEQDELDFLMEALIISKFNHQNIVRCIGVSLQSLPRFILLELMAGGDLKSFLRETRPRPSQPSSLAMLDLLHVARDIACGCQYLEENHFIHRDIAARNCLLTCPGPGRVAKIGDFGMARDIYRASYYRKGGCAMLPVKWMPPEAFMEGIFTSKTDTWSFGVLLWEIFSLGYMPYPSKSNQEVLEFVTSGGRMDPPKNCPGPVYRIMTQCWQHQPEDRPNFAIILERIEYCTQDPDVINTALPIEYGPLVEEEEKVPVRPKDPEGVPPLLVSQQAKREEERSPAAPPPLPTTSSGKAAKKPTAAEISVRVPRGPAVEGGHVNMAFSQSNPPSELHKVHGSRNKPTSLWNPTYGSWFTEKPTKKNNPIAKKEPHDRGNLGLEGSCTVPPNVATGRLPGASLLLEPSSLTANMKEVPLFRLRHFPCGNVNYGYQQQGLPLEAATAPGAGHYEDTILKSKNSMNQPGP
# Sequence of Casein kinase II subunit alpha (Homo sapiens) (P68400 whole entry, looked up): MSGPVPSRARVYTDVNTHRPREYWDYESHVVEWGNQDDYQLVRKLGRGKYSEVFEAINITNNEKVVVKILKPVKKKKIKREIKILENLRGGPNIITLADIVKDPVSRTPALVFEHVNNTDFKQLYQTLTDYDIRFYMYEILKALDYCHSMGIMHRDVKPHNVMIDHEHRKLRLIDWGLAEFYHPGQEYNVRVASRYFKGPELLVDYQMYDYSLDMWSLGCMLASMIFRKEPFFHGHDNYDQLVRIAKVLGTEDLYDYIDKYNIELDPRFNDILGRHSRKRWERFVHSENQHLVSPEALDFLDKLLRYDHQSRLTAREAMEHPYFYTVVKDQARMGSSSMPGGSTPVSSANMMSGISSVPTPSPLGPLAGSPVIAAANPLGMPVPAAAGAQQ
smiles,measurement,setting,value
CC(=O)N1CCN(C(=O)Cc2ccc(Nc3ncc(F)c(Nc4ccc(C(=O)Nc5ccccc5Cl)cc4)n3)cc2)CC1,inhibition,[1],16%
same,inhibition,[2],11%
same,inhibition,[3],11%
same,IC50,Aurora kinase B [4],3.7 µM
same,inhibition,[5],17%
same,inhibition,[6],21%
same,IC50,Aurora kinase B [7],> 27 µM
same,inhibition,[8],9%
same,inhibition,[9],23%
same,inhibition,[10],7%
same,IC50,Aurora kinase B [11],0.057 µM
same,inhibition,[12],8%
same,inhibition,[13],46%
same,inhibition,[14],21%
same,inhibition,[15],5%
same,inhibition,[16],-3%
same,inhibition,[17],16%
same,inhibition,[18],-8%
same,inhibition,[19],36%
same,inhibition,[20],41%
same,inhibition,[21],25%
same,inhibition,[22],14%
same,inhibition,[23],10%
same,inhibition,[24],11%
same,inhibition,[25],17%
same,inhibition,[26],7%
same,inhibition,[27],20%
same,IC50,Aurora kinase B [28],> 25 µM
same,inhibition,[29],21%
